Legend:
Type in all cases: functional, cell-based
CCRF-CEM [1] = assay: The compound was tested for cytostatic activity against CEM cells; conditions: Homo sapiens
Outline: (§1)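 Human T4-lymphocyte CEM or Molt cells were seeded at 5–7.5 × 10⁴ cells per well with test compound. They grew for 72 h at 37 °C in humidified, CO₂-controlled air and were then counted with a Coulter counter. IC50 is the compound concentration that cut viable cell number by 50%.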

L1210 = assay: The compound was tested for cytostatic activity against murine leukemia L1210 cells; conditions: Mus musculus
Outline: (§2)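 Murine L1210 leukemia or FM3A mammary carcinoma cells went in at 5–7.5 × 10⁴ per well alongside test compound. Proliferation ran 48 h at 37 °C in a humidified CO₂-controlled atmosphere, followed by Coulter counter cell counts. IC50 is the concentration reducing viable cells by 50%.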

FM3A [2] = assay: The compound was tested for cytostatic activity against mammary FM3A cells; conditions: Mus musculus; outline: as §2
MOLT-4 = assay: The compound was tested for cytostatic activity against human T4-lymphocyte molt(molt 4/C8); outline: as §1
CCRF-CEM [3] = assay: The compound was tested for cytostatic activity against human CEM cells; outline: as §1
FM3A [4] = assay: The compound was tested for cytostatic activity against murine mammary FM3A cells; conditions: Mus musculus; outline: as §2

SMILES | IC50 (CCRF-CEM [1]) [µM] | IC50 (L1210) [µM] | IC50 (FM3A [2]) [µM] | IC50 (MOLT-4) [µM] | IC50 (CCRF-CEM [3]) [µM] | IC50 (FM3A [4]) [µM]
C=CCO[C@H]1[C@H](O)[C@@H](COP(=O)(NC(C)C(=O)OCC)Oc2ccccc2)O[C@H]1n1ccc(=O)[nH]c1=O (stereo not given in full) | > 200 | > 200 | > 200 | > 200 | – | –
C=CCO[C@H]1[C@H](O)[C@@H](CO)O[C@H]1n1cnc2c(N)ncnc21 | 79 | 181 | 316 | 285 | – | –
C=CCO[C@H]1[C@H](O)[C@@H](COP(=O)(NC(C)C(=O)OCC)Oc2ccccc2)O[C@H]1n1ccc(N)nc1=O (stereo not given in full) | > 200 | > 200 | > 200 | > 200 | – | –

Results, then the compound that gave them:

IC50 (CCRF-CEM [1]) [µM] | IC50 (L1210) [µM] | IC50 (FM3A [2]) [µM] | IC50 (MOLT-4) [µM] | IC50 (CCRF-CEM [3]) [µM] | IC50 (FM3A [4]) [µM] | SMILES
– | > 500 | – | > 500 | > 500 | > 500 | C=CCO[C@H]1[C@H](O)[C@@H](CO)O[C@H]1n1ccc(=O)[nH]c1=O
61 | 38 | 325 | > 500 | – | – | C=CCO[C@H]1[C@H](O)[C@@H](CO)O[C@H]1n1ccc(N)nc1=O

Reference: ChEMBL document CHEMBL1132352, “5'-Phosphoramidates and 5'-diphosphates of 2'-O-allyl-beta-D-arabinofuranosyluracil, -cytosine, and -adenine: inhibition of ribonucleotide reductase” (J Med Chem, 1999)
